Activity calls are given as the source filed them. The rule behind the calls is not given here.
What was measured:
SK-BR-3 [1] = assay: Cytotoxicity against human SKBR3 cells at 10 uM after 72 hrs by MTT assay; format: functional, cell-based
How it was run: (§1)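 MTT growth-inhibition assay on SKBR-3 breast cancer and CEM leukemia cells, 72 h exposure over 0.1–10 μM. IC50 is the concentration giving 50% growth inhibition, derived by linear regression and reported as a mean of six experiments. Single-concentration entries are taken at 10 μM, the top of the range.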

CCRF-CEM [2] = assay: Cytotoxicity against human CCRF-CEM cells at 10 uM after 72 hrs by MTT assay; format: functional, cell-based; how it was run: as §1
Calf thymus DNA = assay: Displacement of ethidium bromide from calf thymus DNA by fluorescence assay; format: nucleic-acid assay, Bos taurus; details: for Kapp: Bos taurus
How it was run: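 Fluorometric intercalator displacement. EC50 is the drug concentration that cuts DNA-bound ethidium fluorescence by 50%, given as the mean of three determinations ± SEM. Apparent binding constant is calculated taking the ethidium binding constant as 10^7 M-1.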

SH-SY5Y [3] = assay: Cytotoxicity against human SH-SY5Y assessed as cell viability at 5 uM after 20 hrs by trypan blue exclusion assay; format: functional; details: read-out: Activity
How it was run: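 SH-SY5Y cells exposed to 5 μM for 20 h. Viable cell fraction assessed by dye exclusion.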

HL-60 [4] = assay: Cytotoxicity against human HL60 cells after 24 hrs by dye exclusion assay; details: HL-60, 24 h
SH-SY5Y [5] = assay: Cytotoxicity against human SH-SY5Y assessed as decrease in ERK2 protein level at 5 uM after 20 hrs by Western blotting; format: functional, cell-based
How it was run: (§2)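 SH-SY5Y cells treated 20 h with 5 μM, then harvested. Protein content and phosphorylation status in cell extracts read by Western blotting at 50 μg protein per lane.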

HL-60 [6] = assay: Induction of apoptosis in human HL60 cells assessed as caspase 3 activation at 5 uM after 24 hrs by DEVDase activity assay; format: functional, cell-based
How it was run: (§3)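 HL60 cells exposed to 5 μM for 4 or 24 h. DEVDase (effector caspase 3/7) activity measured on the DEVD peptide substrate.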

SH-SY5Y [7] = assay: Cytotoxicity against human SH-SY5Y assessed as decrease in ERK1 phosphorylation at 5 uM after 20 hrs by Western blotting; format: functional, cell-based; how it was run: as §2
SH-SY5Y [8] = assay: Cytotoxicity against human SH-SY5Y assessed as decrease in ERK1 protein level at 5 uM after 20 hrs by Western blotting; format: functional, cell-based; how it was run: as §2
SH-SY5Y [9] = assay: Cytotoxicity against human SH-SY5Y assessed as decrease in ERK2 phosphorylation at 5 uM after 20 hrs by Western blotting; format: functional, cell-based; how it was run: as §2
HL-60 [10] = assay: Induction of apoptosis in human HL60 cells assessed as caspase 3 activation at 5 uM after 4 hrs by DEVDase activity assay; format: functional, cell-based; how it was run: as §3
SH-SY5Y [11] = assay: Cytotoxicity against human SH-SY5Y assessed as p53 protein accumulation at 5 uM after 20 hrs by Western blotting; format: functional, cell-based; how it was run: as §2
SH-SY5Y [12] = assay: Cytotoxicity against human SH-SY5Y at 1 to 5 uM after 72 hrs by trypan blue exclusion assay; format: functional, cell-based
How it was run: (§4)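 SH-SY5Y neuroblastoma cells incubated with compounds at 1 to 5 μM for the indicated times up to 72 h. Viable cells counted by dye exclusion.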

HL-60 [13] = assay: Induction of apoptosis in human HL60 cells assessed as caspase 3 activation after 4 hrs by DEVDase activity assay; format: functional, cell-based
How it was run: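 HL60 cells treated 4 h at the indicated doses, then collected. Caspase (DEVDase) activity determined.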

SH-SY5Y [14] = assay: Cytotoxicity against human SH-SY5Y after 72 hrs by trypan blue exclusion assay; format: functional, cell-based; how it was run: as §4
[15] = molecular target: DNA topoisomerase 2-alpha (Homo sapiens) (UniProt P11388); assay: Stimulation of human recombinant topoisomerase 2alpha-mediated SV40 DNA cleavage at 10 uM after 45 mins by PAGE
DNA topoisomerase 2-alpha (Homo sapiens), sequence (P11388 whole entry): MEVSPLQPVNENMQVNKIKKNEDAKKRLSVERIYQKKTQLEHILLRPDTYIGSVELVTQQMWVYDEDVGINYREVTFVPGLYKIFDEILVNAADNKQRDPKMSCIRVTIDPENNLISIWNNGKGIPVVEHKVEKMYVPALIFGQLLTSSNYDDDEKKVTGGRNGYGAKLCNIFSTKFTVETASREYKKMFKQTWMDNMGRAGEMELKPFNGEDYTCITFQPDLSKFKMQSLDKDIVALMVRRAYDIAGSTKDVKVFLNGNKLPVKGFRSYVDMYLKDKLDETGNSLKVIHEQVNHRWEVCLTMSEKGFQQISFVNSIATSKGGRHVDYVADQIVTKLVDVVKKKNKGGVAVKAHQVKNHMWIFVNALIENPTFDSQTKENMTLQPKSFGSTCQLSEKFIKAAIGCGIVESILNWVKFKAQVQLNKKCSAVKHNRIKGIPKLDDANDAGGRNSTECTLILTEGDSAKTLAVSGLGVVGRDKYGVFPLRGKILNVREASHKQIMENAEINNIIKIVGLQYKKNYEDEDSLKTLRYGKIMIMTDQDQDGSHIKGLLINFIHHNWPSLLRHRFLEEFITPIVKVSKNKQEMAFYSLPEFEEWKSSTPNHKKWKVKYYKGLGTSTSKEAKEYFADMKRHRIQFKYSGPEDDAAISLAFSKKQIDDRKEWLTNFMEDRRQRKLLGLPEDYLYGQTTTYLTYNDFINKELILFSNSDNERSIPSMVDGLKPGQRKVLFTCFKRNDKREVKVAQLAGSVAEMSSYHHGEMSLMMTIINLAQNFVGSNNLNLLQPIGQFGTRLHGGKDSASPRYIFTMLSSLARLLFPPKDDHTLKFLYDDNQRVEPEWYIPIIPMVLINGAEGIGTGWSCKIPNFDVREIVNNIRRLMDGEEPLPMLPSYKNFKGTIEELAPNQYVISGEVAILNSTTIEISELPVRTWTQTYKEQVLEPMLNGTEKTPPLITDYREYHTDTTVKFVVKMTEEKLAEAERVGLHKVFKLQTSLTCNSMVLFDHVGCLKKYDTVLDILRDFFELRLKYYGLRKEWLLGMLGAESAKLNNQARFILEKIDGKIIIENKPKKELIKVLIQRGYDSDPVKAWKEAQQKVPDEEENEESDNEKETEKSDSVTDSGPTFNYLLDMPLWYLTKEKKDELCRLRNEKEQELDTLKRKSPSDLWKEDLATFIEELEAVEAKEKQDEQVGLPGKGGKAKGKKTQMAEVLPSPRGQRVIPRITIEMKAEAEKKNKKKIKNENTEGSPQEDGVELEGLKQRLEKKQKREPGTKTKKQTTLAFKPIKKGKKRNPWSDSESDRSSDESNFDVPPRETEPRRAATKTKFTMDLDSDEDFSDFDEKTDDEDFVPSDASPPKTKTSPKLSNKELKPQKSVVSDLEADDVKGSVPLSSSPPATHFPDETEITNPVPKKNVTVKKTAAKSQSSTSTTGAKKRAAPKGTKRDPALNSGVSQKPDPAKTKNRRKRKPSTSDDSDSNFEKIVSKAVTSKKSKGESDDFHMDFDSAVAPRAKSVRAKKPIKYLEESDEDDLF
How it was run: (§5)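 Cleavage assay with recombinant human DNA topoisomerase IIα, using SV40 DNA as substrate, to test for stimulation of DNA cleavage (poison activity).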

SK-BR-3 [16] = assay: Cytotoxicity against human SKBR3 cells after 72 hrs by MTT assay; format: functional, cell-based; details: SK-BR-3, 72 h; how it was run: as §1
SH-SY5Y [17] = assay: Cytotoxicity against human SH-SY5Y at 1 uM after 24 hrs by trypan blue exclusion assay; format: functional, cell-based
How it was run: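 SH-SY5Y cells given 1 μM. Viability at 24 h scored by dye exclusion.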

[18] = molecular target: DNA topoisomerase 2-alpha (Homo sapiens) (UniProt P11388); assay: Stimulation of human recombinant topoisomerase 2alpha-mediated SV40 DNA cleavage at 50 uM after 45 mins by PAGE; how it was run: as §5
CCRF-CEM [19] = assay: Cytotoxicity against human CCRF-CEM cells after 72 hrs by MTT assay; format: functional, cell-based; how it was run: as §1
HL-60 [20] = assay: Induction of apoptosis in human HL60 cells assessed as decrease in procaspase 3 level at 5 uM after 4 hrs by Western blotting; format: functional, cell-based
How it was run: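 HL60 cells incubated 4 h with 5 μM. Extracted proteins analysed by Western blot for the 32 kDa procaspase 3 precursor and its active proteolytic fragment.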

SH-SY5Y [21] = assay: Cytotoxicity against human SH-SY5Y assessed as cell survival at 1 uM after 72 hrs by trypan blue exclusion assay; format: functional; details: read-out: Survival
How it was run: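 SH-SY5Y neuroblastoma cells incubated with compound at 1 to 5 μM for the indicated times, including 24 h and 72 h. Viable cells were then counted by dye exclusion and expressed as cell survival.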

Jurkat = assay: Induction of apoptosis in human Jurkat T cells assessed as caspase 3 activation at 5 uM after 24 hrs by DEVDase activity assay; format: functional, cell-based
How it was run: (§6)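 SH-SY5Y neuroblastoma, H9c2 heart and Jurkat T cells treated 24 h with 5 μM. Caspase (DEVDase) activation measured, reported as mean ± SEM of triplicates.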

SH-SY5Y [22] = assay: Induction of apoptosis in human SH-SY5Y cells assessed as caspase 3 activation at 5 uM after 24 hrs by DEVDase activity assay; format: functional, cell-based; how it was run: as §6
SH-SY5Y [23] = assay: Cytotoxicity against human SH-SY5Y assessed as p53 protein accumulation at 1 uM after 20 hrs by Western blotting; format: functional, cell-based
How it was run: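 SH-SY5Y extracts prepared after 20 h incubation at the indicated concentrations. p53 content measured by Western blot, 50 μg protein loaded per point.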

H9c2 = assay: Induction of apoptosis in rat H9c2 cells assessed as caspase 3 activation at 5 uM after 24 hrs by DEVDase activity assay; format: cell-based; details: h9c2, 24 h; how it was run: as §6

With COc1ccccc1CNCCCN1C(=O)c2cccc3cccc(c23)C1=O the Activity (SK-BR-3 [1]) was “inactive” and the Activity (CCRF-CEM [2]) was “inactive”.

CN(C)CCN1C(=O)c2cccc3cc([N+](=O)[O-])cc(c23)C1=O [MITONAFIDE] showed an EC50 (Calf thymus DNA) of 11500 nM, a Kapp (Calf thymus DNA) of 2.2 ×10⁶ /M and a viability at 5 µM (SH-SY5Y [3]) of 70%. The IC50 (HL-60 [4]) was 1600 nM, the Activity (SH-SY5Y [5]) was “Active” and the Activity (HL-60 [6]) was “Active”. For the same molecule, the Activity (SH-SY5Y [7]) was “inactive”, the Activity (SH-SY5Y [8]) was “Active” and the Activity (SH-SY5Y [9]) was “inactive”. The Activity (HL-60 [10]) was “Active” and the Activity (SH-SY5Y [11]) was “Active”.

In the case of COc1ccccc1CNCCCN1C(=O)c2ccc3c4c(ccc(c24)C1=O)C(=O)N(CCCNCc1ccccc1OC)C3=O, the Activity (SH-SY5Y [12]) is reported as “Active”, the EC50 (Calf thymus DNA) is reported as 122 nM and the Kapp (Calf thymus DNA) is reported as 2.07 ×10⁸ /M. The viability at 5 µM (SH-SY5Y [3]) was 70%, the IC50 (HL-60 [4]) was 1200 nM and the Activity (HL-60 [13]) was “Dose-dependent effect”. For the same molecule, the IC50 (SH-SY5Y [14]) was 1400 nM, the Activity [15] was “inactive” and the IC50 (SK-BR-3 [16]) was 200 nM. For the same molecule, the Activity (SH-SY5Y [17]) was “inactive”, the Activity [18] was “inactive” and the Activity (SH-SY5Y [5]) was “Active”. For the same molecule, the IC50 (CCRF-CEM [19]) was 400 nM, the Activity (HL-60 [6]) was “Active” and the Activity (SH-SY5Y [7]) was “Active”. The Activity (SH-SY5Y [8]) was “Active”, the Activity (SH-SY5Y [9]) was “Active” and the Activity (HL-60 [20]) was “Active”. The Activity (HL-60 [10]) was “Active”.

For COc1ccccc1CNCCN1C(=O)c2cccc3cccc(c23)C1=O, the Activity [15] was “inactive”, the IC50 (SK-BR-3 [16]) was 2000 nM and the Activity [18] was “inactive”. The Activity (CCRF-CEM [2]) was “inactive”.

Work on COc1ccccc1CNCCCCCCCCN1C(=O)c2cccc3cccc(c23)C1=O yielded an IC50 (SK-BR-3 [16]) of 1400 nM and an IC50 (CCRF-CEM [19]) of 1200 nM.

In the case of COc1ccccc1CNCCCCCN1C(=O)c2ccc3c4c(ccc(c24)C1=O)C(=O)N(CCCCCNCc1ccccc1OC)C3=O, the IC50 (SK-BR-3 [16]) is reported as 1100 nM and the IC50 (CCRF-CEM [19]) is reported as 1100 nM.

COc1ccccc1CNCCCCCCCCCN1C(=O)c2ccc3c4c(ccc(c24)C1=O)C(=O)N(CCCCCCCCCNCc1ccccc1OC)C3=O was tested, and the IC50 (SK-BR-3 [16]) was 400 nM and the IC50 (CCRF-CEM [19]) was 1400 nM.

With COc1ccccc1CNCCCCCCCCCN1C(=O)c2cccc3cccc(c23)C1=O the Activity [15] was “inactive”, the IC50 (SK-BR-3 [16]) was 500 nM and the Activity [18] was “inactive”. For the same molecule, the IC50 (CCRF-CEM [19]) was 1300 nM.

COc1ccccc1CNCCCCCCN1C(=O)c2ccc3c4c(ccc(c24)C1=O)C(=O)N(CCCCCCNCc1ccccc1OC)C3=O gave an IC50 (SK-BR-3 [16]) of 1200 nM and an IC50 (CCRF-CEM [19]) of 2200 nM.

With COc1ccccc1CNCCCCN1C(=O)c2ccc3c4c(ccc(c24)C1=O)C(=O)N(CCCCNCc1ccccc1OC)C3=O the IC50 (SK-BR-3 [16]) was 700 nM and the IC50 (CCRF-CEM [19]) was 800 nM.

COc1ccccc1CNCCCCCN1C(=O)c2cccc3cccc(c23)C1=O was tested, and the Activity (SK-BR-3 [1]) was “inactive” and the Activity (CCRF-CEM [2]) was “inactive”.

Molecule COc1ccccc1CNCCCCCCCN1C(=O)c2ccc3c4c(ccc(c24)C1=O)C(=O)N(CCCCCCCNCc1ccccc1OC)C3=O has an IC50 (SK-BR-3 [16]) of 1700 nM and an IC50 (CCRF-CEM [19]) of 2500 nM.

With COc1ccccc1CNCCCCCCN1C(=O)c2cccc3cccc(c23)C1=O the Activity (SK-BR-3 [1]) was “inactive” and the Activity (CCRF-CEM [2]) was “inactive”.

COc1ccccc1CNCCCCCCCCN1C(=O)c2ccc3c4c(ccc(c24)C1=O)C(=O)N(CCCCCCCCNCc1ccccc1OC)C3=O showed an IC50 (SK-BR-3 [16]) of 1000 nM and an IC50 (CCRF-CEM [19]) of 1600 nM.

Molecule COc1ccccc1CNCCCCN1C(=O)c2cccc3cccc(c23)C1=O has an IC50 (SK-BR-3 [16]) of 1700 nM and an IC50 (CCRF-CEM [19]) of 3200 nM.

COc1ccccc1CNCCCCCCCCCCN1C(=O)c2ccc3c4c(ccc(c24)C1=O)C(=O)N(CCCCCCCCCCNCc1ccccc1OC)C3=O was tested, and the IC50 (SK-BR-3 [16]) was 200 nM and the IC50 (CCRF-CEM [19]) was 700 nM.

With COc1ccccc1CNCCCCCCCN1C(=O)c2cccc3cccc(c23)C1=O the Activity (SK-BR-3 [1]) was “inactive” and the Activity (CCRF-CEM [2]) was “inactive”.

For COc1ccccc1CNCCN1C(=O)c2ccc3c4c(ccc(c24)C1=O)C(=O)N(CCNCc1ccccc1OC)C3=O, the Activity (SH-SY5Y [12]) was “Active”, the EC50 (Calf thymus DNA) was 93 nM and the Kapp (Calf thymus DNA) was 2.72 ×10⁸ /M. For the same molecule, the viability at 5 µM (SH-SY5Y [3]) was 70%, the viability at 1 µM (SH-SY5Y [21]) was 60% and the IC50 (HL-60 [4]) was 900 nM. The Activity (HL-60 [13]) was “Dose-dependent effect”, the IC50 (SH-SY5Y [14]) was 1400 nM and the Activity [15] was “inactive”. For the same molecule, the IC50 (SK-BR-3 [16]) was 700 nM, the Activity (Jurkat) was “Active” and the Activity [18] was “inactive”. For the same molecule, the Activity (SH-SY5Y [5]) was “Active”, the IC50 (CCRF-CEM [19]) was 1300 nM and the Activity (HL-60 [6]) was “Active”. The Activity (SH-SY5Y [22]) was “Active”, the Activity (SH-SY5Y [7]) was “Active” and the Activity (SH-SY5Y [23]) was “Active”. For the same molecule, the Activity (SH-SY5Y [8]) was “Active”, the Activity (SH-SY5Y [9]) was “Active” and the Activity (HL-60 [20]) was “Active”. The Activity (HL-60 [10]) was “Active” and the Activity (H9c2) was “Active”.

Molecule COc1ccccc1CNCCCCCCCCCCN1C(=O)c2cccc3cccc(c23)C1=O has an IC50 (SK-BR-3 [16]) of 2000 nM and an IC50 (CCRF-CEM [19]) of 8000 nM.

Reference: ChEMBL document CHEMBL1154737, “Design, synthesis, and biological evaluation of substituted naphthalene imides and diimides as anticancer agent” (J Med Chem, 2009)
